# From PubChem
# Hits are enriched below; roughly 2.1% of the tested compounds scored in any of these assays.
# eIF4H inh: inhibitors of RNA binding by human eIF4H; Q15056; eIF4H fluorescence polarization binding assay; inhibition, % at 35 µM; 290,000 compounds, 0.94% hits; AID 2012;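 further: calls also rest on retests at 20 µM and on dose response follow-up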
# ZTA DNA inh: counter-screen for EBNA-1 inhibitors: inhibitors of Epstein-Barr virus ZTA. P03206. ZTA-DNA binding, fluorescence polarization. inhibition, % at 11 µM. 320,000 compounds, 0.15% hits; in the data active means inhibition above about 33%
# MLLE-PAM2 inh: blocks PAM2 peptide binding to the PABP1 MLLE domain | P11940 | GST-MLLE / FITC-PAM2 fluorescence polarization | inhibition, % at 20 µM | 360,000 compounds, 0.36% hits | AID 588489; in the data active means inhibition above about 35%, passing the limit was not always enough;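 further: plate controls were DMSO wells with GST-MLLE for no effect and wells lacking GST-MLLE protein for full effect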
# EBNA-1 inhibitor: blocks EBNA-1 binding to DNA; EBNA-1 DNA binding, fluorescence polarization; inhibition, % at 14.8 µM; 300,000 compounds, 0.34% hits; AID 1950; in the data active means inhibition above about 28%
# NS3 helicase inh: inhibitors of Hepatitis C virus NS3 helicase | inhibition, % at 10.9 µM | AID 1800 | NS3 helicase DNA unwinding, Cy5 molecular beacon fluorescence | 290,000 compounds, 0.56% hits;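 active means inhibition above the mean of all tested compounds plus 3 SD, set per campaign, cut at about 35% in these data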;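 further: 0% = DMSO wells and 100% = thioflavine S control wells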
#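 Assay system – hepatitis C virus NS3 helicase domain fragment enzyme · Buffer or medium – MOPS pH 6.5, MgCl2, DTT, Tween20, BSA · Reagent – Cy5/quencher beacon DNA duplex and ATP to start · Compound – single 10.9 µM dose · Timing – 1 h at 25 °C · Technique – Cy5 beacon fluorescence read at start and 1 h · Measure – % inhibition of unwinding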
# PABP polyA inh: blocks human PABP binding to poly(A) RNA. P11940. fluorescence polarization. inhibition, % at 35 µM. 290,000 compounds, 1% hits. AID 2014;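 further: calls also rest on retests at 20 µM and on dose response follow-up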
# The depositor's hits bear a star; ? = inconclusive; . = no result given; ! = a repeat was not active. Unless noted, how the calls were made is not given here.
SMILES,eIF4H inh,ZTA DNA inh,MLLE-PAM2 inh,EBNA-1 inhibitor,NS3 helicase inh,PABP polyA inh
O=C(COC(=O)C1CCN(S(=O)(=O)c2cc([N+](=O)[O-])ccc2Cl)CC1)Nc1ncc(Cl)cc1Cl,70*,-7,-12,4,7,39*
C/C(=N\NC(=S)NCCc1ccccc1)c1ccc(C)cc1,-4,-8,16,16,-10,-20
O=c1/c(=C/c2ccco2)sc2nc(-c3ccccc3Br)nn12,45*,-10,5,-10,20,54*
CCc1ccc(/C=C2/C(=O)N(CC)C(=S)N2C)s1,6,2,0,6,10,-3
O=C(O)/C=C\C(=O)NCc1ccccc1,-8,-9,-2,2,-4,-7
Cc1ccn2cc(C(=O)N3CCN(c4cnn(-c5ccccc5)c(=O)c4Cl)CC3)nc2c1,.,0,10,.,.,.
O=C(/C=C/c1c[nH]c2ccccc12)c1cccc2ccccc12,19,-6,-19,-3,-6,11
CCN(CC(=O)Nc1c(F)cccc1F)C(=O)CNC(=O)c1ccc2ccccc2c1,.,-5,2,.,.,.
CCCCNC(=O)NS(=O)(=O)c1cnccc1Sc1ccc(Cl)cc1,-6,-27,20,-6,4,-4
CC(NC(=S)Nc1ccccc1C(F)(F)F)C1CC2CCC1C2 (configuration not stated),-5,-3,46*,0,8,10
O=c1c2c3c(sc2n(CCN2CCCC2)c(=O)n1Cc1ccco1)CCCCC3,-6,-3,1,4,-24,-9
C=CCc1cccc(/C=N/c2ncccc2O)c1O,70*,14,1,11,0,71*
CN1C(=O)C(O)(CC(=O)/C=C\c2ccc3c(c2)OCO3)c2ccccc21 (configuration not stated),-7,12,-5,3,13,-2
COc1ccc(NC(=O)C2Cc3ccccc3CN2C(=O)c2ccccc2)cn1 (configuration not stated),?,-6,71*,-6,-2,?
O=C(O)C(CCCCNS(=O)(=O)c1ccc(F)cc1)NS(=O)(=O)c1ccc(F)cc1 (configuration not stated),96*!,2,-14,-5,5,71*!
CCOC(=O)c1nc2sc3c(c2c(=O)[nH]1)CCC(C)C3 (configuration not stated),11,-2,-5,1,1,12
O=C1c2cccc3cc([N+](=O)[O-])cc(c23)C(=O)N1CCN1CCCC1,81,.,50*,.,18,40
Cc1cc(C(=O)CSc2nnc(-c3ccccc3)o2)c(C)n1CC1COc2ccccc2O1 (configuration not stated),?,13,-66,2,14,?
O=C(CSc1nnc(CNC(=O)c2ccccc2F)o1)Nc1ccc2c(c1)OCCO2,0,5,47*,-7,-12,-16
O=C(O)c1cccc(NC(=O)c2ccccc2NC(=O)c2ccccc2F)c1,-2,-2,5,-2,6,0
COc1ccc(S(=O)(=O)NC2CCCCCC2)c(OC)c1,-6,4,-4,-11,-11,12
COc1ccccc1NC(=O)CSc1nc(N)c(C#N)cc1C#N,87*,9,-73,0,-3,-1
COCCn1c(=N)c(C(=O)NCc2ccco2)cc2c(=O)n3cc(C)ccc3nc21,107*,5,69*,-1,7,48
CC(C)C(NC(=O)c1ccccc1)C(=O)NC1=NCCS1 (configuration not stated),0,-6,44*,-1,3,4
Cc1cccc2cc(C3CC(c4ccco4)=NN3C(=O)CCC(=O)O)c(Cl)nc12 (configuration not stated),56*,0,-9,7,11,7
SMILES,eIF4H inh,ZTA DNA inh,MLLE-PAM2 inh,EBNA-1 inhibitor,NS3 helicase inh,PABP polyA inh
COC(=O)CCC(=O)OC1(C)C(=O)C=C2C=C(c3ccsc3)OC=C2C1=O (configuration not stated),.,22,-22,17,.,.
Cc1ccc(-c2nc3c(c(=O)[nH]c(=O)n3Cc3ccccc3)n2Cc2ccccc2)o1,0,.,-13,.,18,-8
Cc1cc(C)n(CC2CC(=O)N(c3ccc(F)c(Cl)c3)C2=O)n1 (configuration not stated),4,-11,2,3,1,1
Cc1ccc(/C=c2\sc3nc(-c4cccs4)nn3c2=O)o1,79*,7,-12,-3,34,6.8*
CCOC(=O)Cc1csc(N(C)C)n1,12,10,29,-4,8,1
O=C(NC(=S)N1CCCc2ccccc21)c1ccc(Cl)cc1,5,-7,5,-10,9,0
